Active and inactive are the calls of the source. The rule behind the calls is not given here.
Key:
[1] = Toxicity in Wistar kyoto rat assessed as hemoglobin count in blood at 0.01 mmol/kg, ip administered for 14 days (reference value: 138 g/L); type: organism-based; conditions: in vivo, 336 h
Procedure, shortened: (§1)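 Normal WKY rats (6 per group) received compound in 10% 1,3-propanediol intraperitoneally daily for 14 days. Controls received an equal volume of vehicle. Urine was collected in metabolic cages throughout dosing. At the end of dosing, blood was taken from the eyeball for haematology, and urine parameters were analysed.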

H9c2 [2] = test: Cytoprotective activity against H2O2-induced toxicity in rat H9c2 cells assessed as increase in cell viability pretreated with compound followed by H2O2 addition and measured after 1 hrs relative to control; type: functional
Procedure, shortened: (§2)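 H9c2 cells were injured with H₂O₂ (400 µM) for 1, 4 or 8 h to give light, medium and heavy damage, in the presence of compound at 10–80 µM. Acetaminophen or ibuprofen served as controls. Viability was measured as mean ± SD of three experiments. SOD and MDA contents were measured as mean ± SD of four experiments. Morphology was assessed by Giemsa staining under light microscopy.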

[3] = Toxicity in Wistar kyoto rat assessed as lymphocyte ratio in blood at 0.01 mmol/kg, ip administered for 14 days (reference value: 42.1%); type: organism-based; conditions: in vivo, 336 h
Procedure, shortened: (§3)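 Normal WKY rats, 6 per group, received an intraperitoneal injection once daily for 14 consecutive days. The compound was dissolved in 10% 1,3-propanediol, and controls received an equal volume of vehicle. Urine was collected in metabolic cages during dosing. At the end, blood was drawn from the eyeball for haematology, and urinalysis values were compared with the vehicle group.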

H9c2 [4] = test: Cytotoxicity against rat H9c2 cells assessed as reduction in cell viability at 10 to 80 uM incubated for 24 hrs; type: cell-based; conditions: h9c2, 24 h
Procedure, shortened: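 Rat cardiac H9c2 cells were grown in DMEM with 10% FBS and penicillin/streptomycin at 37 °C and 5% CO₂. They were seeded at 5×10⁴ cells/mL and allowed to adhere for 8 h. Cells were exposed to 10, 40 or 80 µM compound for 24 h, and survival was compared with untreated cells.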

[5] = Toxicity in Wistar kyoto rat assessed as nitrite level in urine at 0.01 mmol/kg, ip administered for 14 days; type: organism-based; conditions: in vivo, 336 h; procedure, shortened: as §3
H9c2 [6] = test: Cytoprotective activity against H2O2-induced toxicity in rat H9c2 cells assessed as decrease in MDA level pretreated with compound followed by H2O2 addition and measured after 8 hrs; type: functional, cell-based; procedure, shortened: as §2
[7] = Toxicity in Wistar kyoto rat assessed as red blood cell count in blood at 0.01 mmol/kg, ip administered for 14 days (reference value: 6.83 10^12/L); type: organism-based; conditions: in vivo, 336 h; procedure, shortened: as §3
[8] = Toxicity in Wistar kyoto rat assessed as monocyte ratio in blood at 0.01 mmol/kg, ip administered for 14 days (reference value: 0.5%); type: organism-based; conditions: in vivo, 336 h; procedure, shortened: as §3
[9] = Toxicity in Wistar kyoto rat assessed as leukocyte count in blood at 0.01 mmol/kg, ip administered for 14 days (reference value: 6.88 10^9/L); type: organism-based; conditions: in vivo, 336 h; procedure, shortened: as §3
[10] = Toxicity in Wistar kyoto rat assessed as proportion in urine at 0.01 mmol/kg, ip administered for 14 days (reference value: 1.01); type: organism-based; conditions: in vivo, 336 h; procedure, shortened: as §3
[11] = Toxicity in Wistar kyoto rat assessed as Vc in urine at 0.01 mmol/kg, ip administered for 14 days; type: organism-based; conditions: in vivo, 336 h; procedure, shortened: as §1
[12] = Toxicity in Wistar kyoto rat assessed as platelet count in blood at 0.01 mmol/kg, ip administered for 14 days (reference value: 670 10^9/L); type: organism-based; conditions: in vivo, 336 h; procedure, shortened: as §3
H9c2 [13] = test: Cytoprotective activity against H2O2-induced toxicity in rat H9c2 cells assessed as increase in cell viability at 10 to 80 uM pretreated with compound followed by H2O2 addition and measured after 8 hrs relative to control; type: functional; procedure, shortened: as §2
H9c2 [14] = test: Cytoprotective activity against H2O2-induced toxicity in rat H9c2 cells assessed as increase in SOD level at 10 to 80 uM pretreated with compound followed by H2O2 addition and measured after 8 hrs; type: functional, cell-based; procedure, shortened: as §2
[15] = Toxicity in Wistar kyoto rat assessed as urine pH at 0.01 mmol/kg, ip administered for 14 days (reference value: 8.4); type: organism-based; conditions: in vivo, 336 h; procedure, shortened: as §3
[16] = Toxicity in Wistar kyoto rat assessed as leukocyte in urine at 0.01 mmol/kg, ip administered for 14 days (reference value: 10 ca cells/uL); type: organism-based; conditions: in vivo, 336 h; procedure, shortened: as §3
[17] = Toxicity in Wistar kyoto rat assessed as ketone body level in urine at 0.01 mmol/kg, ip administered for 14 days (reference value: 4 umol/L); type: organism-based; conditions: in vivo, 336 h; procedure, shortened: as §3
[18] = Toxicity in Wistar kyoto rat assessed as basophilic ratio in blood at 0.01 mmol/kg, ip administered for 14 days (reference value: 2.2%); type: organism-based; conditions: in vivo, 336 h; procedure, shortened: as §1
[19] = Toxicity in Wistar kyoto rat assessed as eosinophil ratio in blood at 0.01 mmol/kg, ip administered for 14 days (reference value: 1.8%); type: organism-based; conditions: in vivo, 336 h; procedure, shortened: as §1
[20] = Half life of compound in pH 7.4 phosphate buffer at 40 mM in presence of TECP or cysteine by methylene blue dye based UV-Vis spectrophotometric method; type: physicochemical; conditions: phosphate buffer with TECP or cysteine
Procedure, shortened: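 A 40 mM compound solution in pH 7.4 phosphate buffer was mixed with TECP or L-cysteine (1.0 mM) as promoter. Aliquots were mixed with methylene blue reagent, and after 20 min absorbance was read at 670 nm. H₂S was quantified against a Na₂S standard curve, and concentration-versus-time release curves were plotted to give half-lives.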

[21] = Toxicity in Wistar kyoto rat assessed as occult blood cells level in urine at 0.01 mmol/kg, ip administered for 14 days (reference value: 10 /uL); type: organism-based; conditions: in vivo, 336 h; procedure, shortened: as §3
H9c2 [22] = test: Cytoprotective activity against H2O2-induced toxicity in rat H9c2 cells assessed as increase in cell viability at 80 uM pretreated with compound followed by H2O2 addition and measured after 1 hrs relative to control; type: functional; procedure, shortened: as §2
[23] = Toxicity in Wistar kyoto rat assessed as urobilinogen level in urine at 0.01 mmol/kg, ip administered for 14 days (reference value: 1 umol/L); type: organism-based; conditions: in vivo, 336 h; procedure, shortened: as §3
[24] = Toxicity in Wistar kyoto rat assessed as bilirubin level in urine at 0.01 mmol/kg, ip administered for 14 days (reference value: 10 umol/L); type: organism-based; conditions: in vivo, 336 h; procedure, shortened: as §1
[25] = Toxicity in Wistar kyoto rat assessed as neutrophil ratio in blood at 0.01 mmol/kg, ip administered for 14 days (reference value: 54.7%); type: organism-based; conditions: in vivo, 336 h; procedure, shortened: as §3
[26] = Toxicity in Wistar kyoto rat assessed as protein level in urine at 0.01 mmol/kg, ip administered for 14 days (Rvb =0 g/L); type: organism-based; conditions: in vivo, 336 h; procedure, shortened: as §3
[27] = Toxicity in Wistar kyoto rat assessed as glucose in urine at 0.01 mmol/kg, ip administered for 14 days; type: organism-based; conditions: in vivo, 336 h; procedure, shortened: as §1
Rattus norvegicus = test: Antihypertensive activity in spontaneously hypertensive Wistar kyoto rat assessed as reduction in systolic arterial pressure at 40 mg/kg, ip administered for 6 hrs and measured every 30 mins post treatment by tail-cuff method; type: functional
Procedure, shortened: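 Male SHRs (8 weeks, 300 ± 25 g; 6 per group), given compound intraperitoneally once daily at 8 am in 0.5% (w/v) sodium carboxymethyl cellulose/DMSO 3/1 (v/v), 2 mL·kg⁻¹. Vehicle-treated SHR and WKY controls. SBP, DBP and heart rate were measured by tail-cuff on awake, restrained rats before dosing, then every 30 min for 6 h. Values are mean ± SD of four independent experiments.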

Row | Structure (SMILES) | Activity [1] | Activity (H9c2 [2]) | Activity [3] | Activity (H9c2 [4]) | Activity [5] | Activity (H9c2 [6]) | Activity [7] | Activity [8] | Activity [9] | Ratio [10] | Activity [11] | Activity [12] | Activity (H9c2 [13]) | Activity (H9c2 [14]) | pH [15] | Activity [16] | Activity [17] | Activity [18] | Activity [19] | half-life at 40000 µM [20] | also measured
1 | CC(C)Cc1ccc(C(C)C(=O)Oc2ccc(C(N)=S)cc2)cc1 (stereo not drawn) | 119 g/L | Dose-dependent effect | 52.8% | Non-Toxic | Non-Toxic | Dose-dependent effect | 5.5 ×10¹² /L | 1.8% | 1.72 ×10⁹ /L | 1.005 | Non-Toxic | 161 ×10⁹ /L | < 5% | Active | 7.5 | 70 µL⁻¹ | Non-Toxic | 0% | 1% | 20.1 min | Activity [21]: Non-Toxic; Activity (H9c2 [22]): 11.9%; Activity [23]: 16 µmol/L; Activity [24]: 17 µmol/L; Activity [25]: 44.4%; Activity [26]: 3 g/L; Activity [27]: Non-Toxic
2 | CC(C)Cc1ccc(C(C)C(=O)Oc2ccc(-c3cc(=S)ss3)cc2)cc1 (stereo not drawn) | 136 g/L | Dose-dependent effect | 60.4% | Non-Toxic | Toxic | Dose-dependent effect | 5.9 ×10¹² /L | 0.9% | 3.27 ×10⁹ /L | 1.005 | Non-Toxic | 114 ×10⁹ /L | < 5% | Active | 7.5 | 500 µL⁻¹ | 500 µmol/L | 0.2% | 2.6% | 1.4 min | Activity (Rattus norvegicus): 135.1 mmHg; Activity [21]: Non-Toxic; Activity (H9c2 [22]): 9.4%; Activity [23]: 66 µmol/L; Activity [24]: 50 µmol/L; Activity [25]: 35.9%; Activity [26]: 3 g/L; Activity [27]: Non-Toxic
3 | CC(=O)Nc1ccc(OC(=O)CCCCC2CCSS2)cc1 (stereo not drawn) | 135 g/L | Dose-dependent effect | 64.2% | Non-Toxic | Non-Toxic | Dose-dependent effect | 6.08 ×10¹² /L | 1.3% | 2.89 ×10⁹ /L | 1.005 | Non-Toxic | 194 ×10⁹ /L | 8.6% | Active | 7.5 | Non-Toxic | 4000 µmol/L | 0.2% | 2.6% | 14.1 min | Activity (Rattus norvegicus): 115.3 mmHg; Activity [21]: 80 µL⁻¹; Activity (H9c2 [22]): 13.3%; Activity [23]: 3.3 µmol/L; Activity [24]: 12 µmol/L; Activity [25]: 31.7%; Activity [26]: 3.2 g/L; Activity [27]: Non-Toxic
